Data set [1] has as its system Fusarium verticillioides. Description: Antifungal activity against Fusarium moniliforme incubated for 48 to 72 hrs by agar microdilution method. In kind it is functional. Put shortly:
(§1)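 MIC by microdilution against the fungal strain, limited to compounds showing significant zones in the diffusion assay. Bavistin was used as the reference.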

Data set [2] deals with Fusarium oxysporum. The data set is described as follows: Antifungal activity against Fusarium oxysporum at 50 ug/mL incubated for 3 days by agar well diffusion method. The settings on record: 72 h, read-out: IZ. In kind it is functional. The method, boiled down:
(§2)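 Fungal growth inhibition measured by agar well diffusion, with bavistin as the reference. Records the mean inhibition-zone diameter (mm) around each well.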
(In general: Agar diffusion results depend on both activity and mobility in agar.)

Data set [3] deals with Fusarium oxysporum. The data set is described as follows: Antifungal activity against Fusarium oxysporum incubated for 48 to 72 hrs by agar microdilution method. Type of data set: functional. The method, boiled down:
as §1

A short description of data set [4]: Antiglycation activity using bovine serum albumin incubated at 37 degC for 7 days by spectrofluorimetry. Type of data set: physicochemical. Put shortly: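 Glycation of bovine serum albumin, with rutin as the reference standard. IC50 values are averages of triplicate runs.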
The next data set has as its target Urease (Canavalia ensiformis, UniProt P07374). Description: Inhibition of jack bean urease assessed as reduction in ammonia production incubated at 30 degC for 15 mins by indophenol method. The method, boiled down: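 Inhibition of jack bean urease, with thiourea as the reference standard. IC50 values are the average of triplicate runs.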
Data set [5] in a line: Inhibition of sheep stomach parietal cells gastric H+/K+-ATPase activity assessed as reduction in inorganic phosphorus production by Fiske Subbarow's method. In kind it is tissue-based, Ovis aries. The settings on record: read-out: IC50. The method, boiled down: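 Inhibition of purified H+/K+-ATPase, with omeprazole as the reference. IC50 is the mean of triplicate runs.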

Data set [6] has as its system Escherichia coli. The data set is described as follows: Antibacterial activity against Escherichia coli at 50 ug/mL incubated for 24 hrs by agar well diffusion method. Type of data set: functional. The settings on record: read-out: IZ. The method, boiled down: (§3)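 Agar well diffusion against the bacterial isolate, with streptomycin as the reference drug. Read-out is the average diameter (mm) of the growth-inhibition zone around the well.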

The subject of data set [7] is Escherichia coli. The data set is described as follows: Antibacterial activity against Escherichia coli incubated for 24 hrs by agar microdilution method. In kind it is functional.
Another data set relates to Xanthomonas oryzae. The data set is described as follows: Antibacterial activity against Xanthomonas oryzae at 50 ug/mL incubated for 24 hrs by agar well diffusion method. In kind it is functional. The settings on record: read-out: IZ.
For the next data set, the system named is Klebsiella pneumoniae. Description: Antibacterial activity against Klebsiella pneumoniae incubated for 24 hrs by agar microdilution method. In kind it is functional.
The subject of data set [8] is Staphylococcus. The data set is described as follows: Antibacterial activity against Coagulase positive Staphylococcus at 50 ug/mL incubated for 24 hrs by agar well diffusion method. In kind it is functional. The settings on record: read-out: IZ. The method, boiled down:
as §3

Data set [9] has as its system Staphylococcus. The data set is described as follows: Antibacterial activity against Coagulase positive Staphylococcus incubated for 24 hrs by agar microdilution method. In kind it is functional.
For data set [10], the system named is Aspergillus flavus. Description: Antifungal activity against Aspergillus flavus at 50 ug/mL incubated for 3 days by agar well diffusion method. Type of data set: functional. The settings on record: 72 h, read-out: IZ. The method, boiled down:
as §2

The test system of data set [11] is Aspergillus flavus. The data set is described as follows: Antifungal activity against Aspergillus flavus incubated for 48 to 72 hrs by agar microdilution method. In kind it is functional. Put shortly:
as §1

Data set [12] has as its system Aspergillus niger. Description: Antifungal activity against Aspergillus niger at 50 ug/mL incubated for 3 days by agar well diffusion method. The settings on record: 72 h, read-out: IZ. Type of data set: functional. The method, boiled down: as §2
Data set [13] deals with Aspergillus niger. Description: Antifungal activity against Aspergillus niger incubated for 48 to 72 hrs by agar microdilution method. In kind it is functional. The method, boiled down: as §1
Data set [14] concerns Fusarium verticillioides. The data set is described as follows: Antifungal activity against Fusarium moniliforme at 50 ug/mL incubated for 3 days by agar well diffusion method. In kind it is functional. The settings on record: 72 h, read-out: IZ. Put shortly:
as §2

The values that follow come from ChEMBL document CHEMBL3352339, “Implications of N-capped urea/thiourea and C-capped 3-(1-piperazinyl)-1,2-benzisothiazole with bridging Gly-Val/Phe-Gly-Val-Pro as therapeutic targets” (Eur J Med Chem, 2014).

The structures appear in SMILES notation. Values after ≈ are worked out from the molar mass of the structure shown. Starred links: 1 amine or outer side, 2 acyl side, 3 side chain; linkers in the order of their positions; H or OH if unused. Residues, ends and D or L forms follow the SMILES beside them. *: point of attachment. Thiocarbamoyl(4-MeOPh) = COc1ccc(NC(=S)*)cc1; NH(4-MeO-phenyl) = COc1ccc(N*)cc1; X1 = c1ccc2c(N3CCN(*)CC3)nsc2c1; NH(2-F-phenyl) = Fc1ccccc1N*; NH(3-MeOPh) = COc1cccc(N*)c1; CO = O=C([*:1])[*:2]

Sequence of Urease (P07374 whole entry): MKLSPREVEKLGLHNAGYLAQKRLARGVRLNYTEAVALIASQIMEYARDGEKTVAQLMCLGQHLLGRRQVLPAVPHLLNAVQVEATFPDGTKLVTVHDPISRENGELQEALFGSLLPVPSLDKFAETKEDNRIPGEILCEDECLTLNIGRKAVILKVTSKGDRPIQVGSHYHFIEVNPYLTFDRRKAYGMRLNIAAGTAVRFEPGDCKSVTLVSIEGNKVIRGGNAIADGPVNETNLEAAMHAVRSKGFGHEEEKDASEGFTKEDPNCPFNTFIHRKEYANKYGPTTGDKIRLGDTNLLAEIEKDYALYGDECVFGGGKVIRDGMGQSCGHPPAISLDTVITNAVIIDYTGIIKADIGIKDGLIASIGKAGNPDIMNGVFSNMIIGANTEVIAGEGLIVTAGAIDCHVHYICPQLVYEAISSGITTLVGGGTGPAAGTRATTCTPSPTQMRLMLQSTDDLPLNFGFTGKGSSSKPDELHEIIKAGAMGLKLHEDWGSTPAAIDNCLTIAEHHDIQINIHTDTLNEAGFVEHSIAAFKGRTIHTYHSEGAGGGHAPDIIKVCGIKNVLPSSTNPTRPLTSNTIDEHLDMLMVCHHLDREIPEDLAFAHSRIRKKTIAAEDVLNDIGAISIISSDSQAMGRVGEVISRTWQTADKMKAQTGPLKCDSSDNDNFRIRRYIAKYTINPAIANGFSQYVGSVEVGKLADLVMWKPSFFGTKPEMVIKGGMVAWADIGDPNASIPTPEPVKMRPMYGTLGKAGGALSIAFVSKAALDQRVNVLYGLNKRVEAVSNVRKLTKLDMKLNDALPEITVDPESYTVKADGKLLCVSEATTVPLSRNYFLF

For orientation: MIC means the lowest concentration that inhibits growth of the organism. Read a high MIC as weaker potency. What is called IC50 is the concentration needed to halve the response being measured. In the case of `CC(C)[C@H](NC(=O)CNC(=O)[C@H](Cc1ccccc1)NC(=O)CNC(=O)Nc1ccccc1F)C(=O)N1CCC[C@H]1C(=O)N1CCN(c2nsc3ccccc23)CC1` ({NH(2-F-phenyl)-CO}-GFGVP-X1), the MIC against Fusarium verticillioides [1] is 10 µg/mL (≈ 12.3 µM); in the data set on Fusarium oxysporum [3], 14 µg/mL (≈ 17.2 µM); in the data set on Escherichia coli [7], 12.8 µg/mL (≈ 15.7 µM); against Klebsiella pneumoniae, 12.2 µg/mL (≈ 15 µM); in the data set on Staphylococcus [9] it was 12.2 µg/mL (≈ 15 µM); in the data set on Aspergillus flavus [11], 14.2 µg/mL (≈ 17.5 µM). In addition, the MIC with Aspergillus niger [13] worked out at 14 µg/mL (≈ 17.2 µM). Also, the zone of inhibition at 50 µg/mL with Fusarium oxysporum [2] worked out at 29 mm; in the data set with Escherichia coli [6] it was 30 mm; with Xanthomonas oryzae, 28 mm; with Staphylococcus [8], 29 mm; in the data set on Aspergillus flavus [10], 28 mm; in the data set on Aspergillus niger [12], 29 mm. For the same compound, the zone of inhibition at 50 µg/mL with Fusarium verticillioides [14] stood at 26 mm. Also, the values for the IC50 (in data set [4]; at Urease; in data set [5]) were 53 µM, 41 µM and 110 µM, respectively.
On to `CC(C)[C@H](NC(=O)CNC(=O)Nc1ccccc1F)C(=O)NCC(=O)N[C@H](C(=O)N1CCC[C@H]1C(=O)N1CCN(c2nsc3ccccc23)CC1)C(C)C` ({NH(2-F-phenyl)-CO}-GVGVP-X1), for which the MIC against Fusarium verticillioides [1] is 15.5 µg/mL (≈ 20.2 µM); against Fusarium oxysporum [3] it was 16.8 µg/mL (≈ 21.9 µM); with Escherichia coli [7], 15.8 µg/mL (≈ 20.6 µM); in the data set with Klebsiella pneumoniae, 17 µg/mL (≈ 22.2 µM); in the data set on Staphylococcus [9], 16.8 µg/mL (≈ 21.9 µM); in the data set with Aspergillus flavus [11], 17.8 µg/mL (≈ 23.2 µM). In the data set on Aspergillus niger [13], the MIC was determined as 16.8 µg/mL (≈ 21.9 µM). Also, the zone of inhibition at 50 µg/mL came out at 22 mm in the data set on Fusarium oxysporum [2]; 25 mm in the data set with Escherichia coli [6]; 23 mm in the data set with Xanthomonas oryzae; 25 mm with Staphylococcus [8]; 24 mm with Aspergillus flavus [10]; 25 mm in the data set with Aspergillus niger [12]. In the data set on Fusarium verticillioides [14], the zone of inhibition at 50 µg/mL was found to be 26 mm. For the same compound, the values for the IC50 (in data set [4]; on Urease; in [5]) were 54 µM, 42 µM and 100 µM, respectively.
For the compound `COc1cccc(NC(=O)NCC(=O)N[C@H](C(=O)NCC(=O)N[C@H](C(=O)N2CCC[C@H]2C(=O)N2CCN(c3nsc4ccccc34)CC2)C(C)C)C(C)C)c1` ({NH(3-MeOPh)-CO}-GVGVP-X1), the zone of inhibition at 50 µg/mL was found to be 18 mm with Fusarium oxysporum [2]; 15 mm with Escherichia coli [6]; 13 mm in the data set with Xanthomonas oryzae; 14 mm in the data set with Staphylococcus [8]; 17 mm in the data set on Aspergillus flavus [10]; 15 mm with Aspergillus niger [12]. Also, the zone of inhibition at 50 µg/mL with Fusarium verticillioides [14] is 18 mm. In addition, the IC50 stood at 25 µM in data set [4], 25 µM on Urease and 38 µM in data set [5].
Take `COc1ccc(NC(=O)NCC(=O)N[C@@H](Cc2ccccc2)C(=O)NCC(=O)N[C@H](C(=O)N2CCC[C@H]2C(=O)N2CCN(c3nsc4ccccc34)CC2)C(C)C)cc1` ({NH(4-MeO-phenyl)-CO}-GFGVP-X1): the zone of inhibition at 50 µg/mL is 27 mm in the data set on Fusarium oxysporum [2]; 26 mm with Escherichia coli [6]; 23 mm in the data set with Xanthomonas oryzae; 26 mm with Staphylococcus [8]; 28 mm in the data set with Aspergillus flavus [10]; 28 mm with Aspergillus niger [12]. In the data set with Fusarium verticillioides [14], the zone of inhibition at 50 µg/mL came to 29 mm. Besides, the IC50 in data set [4] came to 19 µM; at Urease, 17 µM; in data set [5], 38 µM.
For the compound `COc1ccc(NC(=O)NCC(=O)N[C@H](C(=O)NCC(=O)N[C@H](C(=O)N2CCC[C@H]2C(=O)N2CCN(c3nsc4ccccc34)CC2)C(C)C)C(C)C)cc1` ({NH(4-MeO-phenyl)-CO}-GVGVP-X1), the zone of inhibition at 50 µg/mL in the data set on Fusarium oxysporum [2] was 28 mm; with Escherichia coli [6] it was 23 mm; in the data set with Xanthomonas oryzae, 22 mm; in the data set on Staphylococcus [8], 22 mm; with Aspergillus flavus [10] it was 26 mm; in the data set with Aspergillus niger [12], 24 mm. Moreover, in the data set with Fusarium verticillioides [14], the zone of inhibition at 50 µg/mL amounted to 24 mm. Moreover, the values for the IC50 (in data set [4]; on Urease; in [5]) were 21 µM, 21 µM and 34 µM, respectively.
As for `COc1ccc(NC(=S)NCC(=O)N[C@@H](Cc2ccccc2)C(=O)NCC(=O)N[C@H](C(=O)N2CCC[C@H]2C(=O)N2CCN(c3nsc4ccccc34)CC2)C(C)C)cc1` ({Thiocarbamoyl(4-MeOPh)}-GFGVP-X1), the zone of inhibition at 50 µg/mL was determined as 29 mm in the data set with Fusarium oxysporum [2]; 28 mm in the data set on Escherichia coli [6]; 26 mm with Xanthomonas oryzae; 28 mm with Staphylococcus [8]; 29 mm in the data set on Aspergillus flavus [10]; 30 mm with Aspergillus niger [12]. Besides, the zone of inhibition at 50 µg/mL in the data set with Fusarium verticillioides [14] is 31 mm. Besides, the values for the IC50 (in data set [4]; at Urease; in data set [5]) were 16 µM, 15 µM and 34 µM, respectively.
